Results as given in ChEMBL document CHEMBL3751743, “Synthesis and anti-cancer screening of novel heterocyclic-(2H)-1,2,3-triazoles as potential anti-cancer agents” (Medchemcomm, 2015).

Assays:
Format in all cases: functional
[1] = Cytotoxicity against human DU145 cells after 48 hrs by SRB assay; settings: DU-145, 48 h
Procedure, shortened: (§1)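 NCI-60 five-dose screen: compounds dissolved in DMSO/H2O, tested at five 10-fold dilutions (10^-4 to 10^-8 M) for 48 h. Growth measured by sulforhodamine B optical density at time zero and after 48 h drug or vehicle exposure. Percentage growth calculated relative to control. GI50 is the molar concentration giving 50% reduction in net cell growth versus day-0 cell numbers.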

MCF7 = assay: Cytotoxicity against human MCF7 cells after 48 hrs by SRB assay; settings: MCF7, 48 h; procedure, shortened: as §1
MDA-MB-231 = assay: Cytotoxicity against human MDA-MB-231 cells after 48 hrs by SRB assay; settings: MDA-MB-231, 48 h; procedure, shortened: as §1
[2] = Cytotoxicity against human Hs 578T cells after 48 hrs by SRB assay; procedure, shortened: as §1
[3] = Cytotoxicity against human BT549 cells after 48 hrs by SRB assay; settings: BT-549, 48 h; procedure, shortened: as §1
T47D = assay: Cytotoxicity against human T47D cells after 48 hrs by SRB assay
Procedure, shortened: (§2)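 NCI-60 five-dose screen. Compounds dissolved in DMSO/H2O and tested at five 10-fold dilutions (10^-4 to 10^-8 M) for 48 h. Growth read by sulforhodamine B optical density at time zero and after 48 h of exposure to compound or vehicle. Percent growth calculated against control. GI50 is the molar concentration giving 50% reduction in net cell growth relative to cell number on day 0.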

MDA-MB-468 = assay: Cytotoxicity against human MDA-MB-468 cells after 48 hrs by SRB assay; settings: MDA-MB-468, 48 h; procedure, shortened: as §1
CCRF-CEM = assay: Cytotoxicity against human CCRF-CEM cells after 48 hrs by SRB assay; procedure, shortened: as §1
[4] = Cytotoxicity against human HL-60(TB) cells after 48 hrs by SRB assay; settings: HL-60, 48 h; procedure, shortened: as §1
K562 = assay: Cytotoxicity against human K562 cells after 48 hrs by SRB assay; settings: K562, 48 h; procedure, shortened: as §1
[5] = Cytotoxicity against human MOLT4 cells after 48 hrs by SRB assay; settings: MOLT-4, 48 h; procedure, shortened: as §1
[6] = Cytotoxicity against human RPMI8226 cells after 48 hrs by SRB assay; settings: RPMI-8226, 48 h; procedure, shortened: as §1
A549 = assay: Cytotoxicity against human A549 cells after 48 hrs by SRB assay; settings: A549, 48 h; procedure, shortened: as §1
EKVX = assay: Cytotoxicity against human EKVX cells after 48 hrs by SRB assay
Procedure, shortened: (§3)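 NCI-60 five-dose screen: compounds in DMSO/H2O tested at 10^-4 to 10^-8 M (10-fold steps) for 48 h. Cell mass read by sulforhodamine B optical density at time zero and after exposure to compound or vehicle. GI50 is the concentration giving 50% reduction in net cell growth relative to day-0 cell numbers.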

[7] = Cytotoxicity against human HOP62 cells after 48 hrs by SRB assay; settings: HOP-62, 48 h; procedure, shortened: as §3
[8] = Cytotoxicity against human HOP92 cells after 48 hrs by SRB assay; settings: HOP-92, 48 h; procedure, shortened: as §1
NCI-H226 = assay: Cytotoxicity against human NCI-H226 cells after 48 hrs by SRB assay; settings: NCI-H226, 48 h; procedure, shortened: as §1
NCI-H23 = assay: Cytotoxicity against human NCI-H23 cells after 48 hrs by SRB assay; settings: NCI-H23, 48 h; procedure, shortened: as §1
NCI-H460 = assay: Cytotoxicity against human NCI-H460 cells after 48 hrs by SRB assay; settings: NCI-H460, 48 h; procedure, shortened: as §1
NCI-H522 = assay: Cytotoxicity against human NCI-H522 cells after 48 hrs by SRB assay; settings: NCI-H522, 48 h; procedure, shortened: as §1
[9] = Cytotoxicity against human COLO205 cells after 48 hrs by SRB assay; settings: COLO 205, 48 h; procedure, shortened: as §1
[10] = Cytotoxicity against human HCC2998 cells after 48 hrs by SRB assay; settings: HCC 2998, 48 h; procedure, shortened: as §1
[11] = Cytotoxicity against human HCT116 cells after 48 hrs by SRB assay; settings: HCT-116, 48 h; procedure, shortened: as §1
[12] = Cytotoxicity against human HCT15 cells after 48 hrs by SRB assay; settings: HCT-15, 48 h; procedure, shortened: as §1
HT-29 = assay: Cytotoxicity against human HT-29 cells after 48 hrs by SRB assay; settings: HT-29, 48 h; procedure, shortened: as §1
KM12 = assay: Cytotoxicity against human KM12 cells after 48 hrs by SRB assay; settings: KM12, 48 h; procedure, shortened: as §1
[13] = Cytotoxicity against human SW620 cells after 48 hrs by SRB assay; settings: SW-620, 48 h; procedure, shortened: as §1
[14] = Cytotoxicity against human SF268 cells after 48 hrs by SRB assay; settings: SF-268, 48 h; procedure, shortened: as §1
[15] = Cytotoxicity against human SF295 cells after 48 hrs by SRB assay; settings: SF-295, 48 h; procedure, shortened: as §1
[16] = Cytotoxicity against human SF539 cells after 48 hrs by SRB assay; settings: SF-539, 48 h; procedure, shortened: as §1
[17] = Cytotoxicity against human SNB19 cells after 48 hrs by SRB assay; settings: SNB-19, 48 h; procedure, shortened: as §1
U-251 = assay: Cytotoxicity against human U251 cells after 48 hrs by SRB assay; settings: U-251, 48 h; procedure, shortened: as §2
[18] = Cytotoxicity against human LOXIMVI cells after 48 hrs by SRB assay; settings: LOX IMVI; procedure, shortened: as §1
Malme-3M = assay: Cytotoxicity against human MALME-3M cells after 48 hrs by SRB assay; procedure, shortened: as §3
M14 = assay: Cytotoxicity against human M14 cells after 48 hrs by SRB assay; settings: M14, 48 h; procedure, shortened: as §1
MDA-MB-435 = assay: Cytotoxicity against human MDA-MB-435 cells after 48 hrs by SRB assay; settings: MDA-MB-435, 48 h; procedure, shortened: as §1
SK-MEL-2 = assay: Cytotoxicity against human SK-MEL-2 cells after 48 hrs by SRB assay; settings: SK-MEL-2, 48 h; procedure, shortened: as §1
SK-MEL-28 = assay: Cytotoxicity against human SK-MEL-28 cells after 48 hrs by SRB assay; settings: SK-MEL-28, 48 h; procedure, shortened: as §1
SK-MEL-5 = assay: Cytotoxicity against human SK-MEL-5 cells after 48 hrs by SRB assay; settings: SK-MEL-5, 48 h; procedure, shortened: as §1
[19] = Cytotoxicity against human UACC257 cells after 48 hrs by SRB assay; settings: UACC-257, 48 h; procedure, shortened: as §2
[20] = Cytotoxicity against human UACC62 cells after 48 hrs by SRB assay; settings: UACC-62, 48 h; procedure, shortened: as §2
[21] = Cytotoxicity against human IGROV1 cells after 48 hrs by SRB assay; settings: IGROV-1, 48 h; procedure, shortened: as §3
[22] = Cytotoxicity against human OVCAR3 cells after 48 hrs by SRB assay; settings: OVCAR-3, 48 h; procedure, shortened: as §1
[23] = Cytotoxicity against human OVCAR4 cells after 48 hrs by SRB assay; settings: OVCAR-4, 48 h; procedure, shortened: as §1
[24] = Cytotoxicity against human OVCAR5 cells after 48 hrs by SRB assay; settings: OVCAR-5, 48 h; procedure, shortened: as §1
[25] = Cytotoxicity against human OVCAR8 cells after 48 hrs by SRB assay; settings: OVCAR-8, 48 h; procedure, shortened: as §1
[26] = Cytotoxicity against human NCI-ADR-RES cells after 48 hrs by SRB assay; procedure, shortened: as §1
[27] = Cytotoxicity against human SKOV3 cells after 48 hrs by SRB assay; settings: SK-OV-3, 48 h; procedure, shortened: as §1
786-0 = assay: Cytotoxicity against human 786-0 cells after 48 hrs by SRB assay; settings: 786-0, 48 h; procedure, shortened: as §1
A498 = assay: Cytotoxicity against human A498 cells after 48 hrs by SRB assay; settings: A498, 48 h; procedure, shortened: as §1
ACHN = assay: Cytotoxicity against human ACHN cells after 48 hrs by SRB assay; procedure, shortened: as §1
[28] = Cytotoxicity against human Caki1 cells after 48 hrs by SRB assay; settings: CAKI-1, 48 h; procedure, shortened: as §1
[29] = Cytotoxicity against human RXF393 cells after 48 hrs by SRB assay; settings: RXF 393, 48 h; procedure, shortened: as §1
SN12C = assay: Cytotoxicity against human SN12C cells after 48 hrs by SRB assay; procedure, shortened: as §1
[30] = Cytotoxicity against human TK10 cells after 48 hrs by SRB assay; settings: TK-10, 48 h; procedure, shortened: as §2
[31] = Cytotoxicity against human UO31 cells after 48 hrs by SRB assay; settings: UO-31, 48 h; procedure, shortened: as §2
[32] = Cytotoxicity against human PC3 cells after 48 hrs by SRB assay; settings: PC-3, 48 h; procedure, shortened: as §1

With `COc1ccc(-c2n[nH]nc2-c2csc3ccccc23)cc1OC` as the compound, how does the GI50 [1] read?
The GI50 was 3770 nM.

And the GI50 (MCF7)?
Its GI50 is 1450 nM.

And the GI50 (MDA-MB-231)?
Its GI50 is 3210 nM.

And the GI50 [2]?
The GI50 was 2250 nM.

What about the GI50 [3] of the same compound?
The GI50 was 2170 nM.

And the GI50 (T47D)?
Its GI50 is 2830 nM.

And the GI50 (MDA-MB-468)?
Its GI50 is 630 nM.

And the GI50 (CCRF-CEM)?
The GI50 was 3290 nM.

And the GI50 [4]?
The GI50 was 1700 nM.

And the GI50 (K562)?
Its GI50 is 516 nM.

What about the GI50 [5] of the same compound?
Its GI50 is 3050 nM.

What about the GI50 [6] of the same compound?
Its GI50 is 3640 nM.

What about the GI50 (A549) of the same compound?
Its GI50 is 4520 nM.

And the GI50 (EKVX)?
The GI50 was 3420 nM.

What about the GI50 [7] of the same compound?
The GI50 was 2180 nM.

And the GI50 [8]?
The GI50 was 921 nM.

And the GI50 (NCI-H226)?
Its GI50 is 13200 nM.

And the GI50 (NCI-H23)?
The GI50 was 3940 nM.

What about the GI50 (NCI-H460) of the same compound?
Its GI50 is 3560 nM.

What about the GI50 (NCI-H522) of the same compound?
Its GI50 is 601 nM.

What about the GI50 [9] of the same compound?
Its GI50 is 2820 nM.

What about the GI50 [10] of the same compound?
The GI50 was 4210 nM.

And the GI50 [11]?
The GI50 was 2840 nM.

What about the GI50 [12] of the same compound?
The GI50 was 1670 nM.

And the GI50 (HT-29)?
Its GI50 is 2780 nM.

And the GI50 (KM12)?
The GI50 was 2280 nM.

And the GI50 [13]?
The GI50 was 3090 nM.

And the GI50 [14]?
Its GI50 is 3690 nM.

What about the GI50 [15] of the same compound?
The GI50 was 2330 nM.

What about the GI50 [16] of the same compound?
Its GI50 is 1840 nM.

And the GI50 [17]?
Its GI50 is 4670 nM.

What about the GI50 (U-251) of the same compound?
The GI50 was 2190 nM.

And the GI50 [18]?
The GI50 was 3040 nM.

What about the GI50 (Malme-3M) of the same compound?
The GI50 was 13300 nM.

What about the GI50 (M14) of the same compound?
Its GI50 is 1950 nM.

What about the GI50 (MDA-MB-435) of the same compound?
Its GI50 is 337 nM.

And the GI50 (SK-MEL-2)?
Its GI50 is 1440 nM.

What about the GI50 (SK-MEL-28) of the same compound?
Its GI50 is 4630 nM.

And the GI50 (SK-MEL-5)?
The GI50 was 2830 nM.

And the GI50 [19]?
Its GI50 is 10900 nM.

And the GI50 [20]?
Its GI50 is 2770 nM.

And the GI50 [21]?
The GI50 was 4210 nM.

What about the GI50 [22] of the same compound?
Its GI50 is 1940 nM.

What about the GI50 [23] of the same compound?
The GI50 was 6330 nM.

What about the GI50 [24] of the same compound?
The GI50 was 7910 nM.

And the GI50 [25]?
Its GI50 is 4240 nM.

What about the GI50 [26] of the same compound?
The GI50 was 2390 nM.

And the GI50 [27]?
The GI50 was 2370 nM.

What about the GI50 (786-0) of the same compound?
Its GI50 is 3260 nM.

What about the GI50 (A498) of the same compound?
The GI50 was 2960 nM.

And the GI50 (ACHN)?
Its GI50 is 3940 nM.

And the GI50 [28]?
The GI50 was 3690 nM.

And the GI50 [29]?
Its GI50 is 2110 nM.

And the GI50 (SN12C)?
The GI50 was 8800 nM.

And the GI50 [30]?
Its GI50 is 2980 nM.

And the GI50 [31]?
Its GI50 is 2780 nM.

What about the GI50 [32] of the same compound?
The GI50 was 3080 nM.
